pEC50, pIC50: −log10 of the molar value.

Sequence of Proteasome Macropain subunit (Homo sapiens) (P49721 whole entry): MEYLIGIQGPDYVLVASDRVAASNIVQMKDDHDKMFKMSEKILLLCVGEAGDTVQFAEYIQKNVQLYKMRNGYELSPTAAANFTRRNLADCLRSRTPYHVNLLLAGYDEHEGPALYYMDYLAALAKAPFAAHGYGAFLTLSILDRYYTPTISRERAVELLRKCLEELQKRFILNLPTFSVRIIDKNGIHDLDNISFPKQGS

The first data set deals with MCF7. Kind of data set: Cytotoxicity against human MCF7 cells assessed as reduction in cell viability after 48 hrs by Hoechst 33342 staining based HCS assay. Type of data set: functional. Particulars: Homo sapiens, MCF7, 48 h; read-out: EC50; call rule not given here.
One may read the pEC50 as −log10 of the EC50, conventionally taken in molar units. As to `C[C@@H](O)[C@@H](NC(=O)c1ccc(OCc2ccccc2)cc1)C(=O)N[C@@H](C[C@]1(O)C(=O)Nc2ccccc21)C(=O)NCc1ccccc1`, the pEC50 is 6.15.

The next data set concerns NCI-H727. Kind of data set: Cytotoxicity against human NCI-H727 cells assessed as reduction in cell viability after 48 hrs by Hoechst 33342 staining based HCS assay. Particulars: Homo sapiens, NCI-H727, 48 h; read-out: EC50. Type of data set: functional. The method, boiled down: (§1)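 Cells were grown at 37 °C, 5% CO2 in medium with 10% FBS, 1% penicillin-streptomycin, 2 mM glutamine: DMEM for HuH7, MDA-MB-231 and fibroblasts, EMEM for Caco2, McCoy's for HCT116, RPMI for PC3 and NCI-H727. 4000 cells/well were seeded and dosed 24 h later at 0.1-25 μM final, from DMSO stocks. After 48 h they were fixed in ethanol/acetic acid and Hoechst-stained nuclei were counted by imaging. Survival is relative to DMSO. EC50 came from dose-response curves.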
Take `C[C@@H](O)[C@@H](NC(=O)c1ccc(OCc2ccccc2)cc1)C(=O)N[C@@H](C[C@]1(O)C(=O)Nc2ccccc21)C(=O)NCc1ccccc1`: the pEC50 is 5.70.

The target in another data set is T1, Proteasome subunit beta type-8 (Homo sapiens) (UniProt P28062).
T1 sequence (whole entry): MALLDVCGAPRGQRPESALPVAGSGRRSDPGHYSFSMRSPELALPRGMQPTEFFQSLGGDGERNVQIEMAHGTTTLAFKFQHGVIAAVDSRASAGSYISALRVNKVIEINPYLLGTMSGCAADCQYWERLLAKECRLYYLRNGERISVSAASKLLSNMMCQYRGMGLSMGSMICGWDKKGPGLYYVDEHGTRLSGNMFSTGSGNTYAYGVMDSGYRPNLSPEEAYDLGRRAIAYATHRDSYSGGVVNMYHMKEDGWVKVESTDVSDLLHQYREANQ
Kind of data set: Inhibition of human 20S immunoproteasome beta-5 at 50 uM using Suc-LLVY-AMC as substrate incubated for 15 mins measured for 45 mins by fluorescence assay relative to control.
Details: not given
The method, boiled down: (§2)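 Human 20S cCP or iCP (0.3 nM) was exposed to compound (0.001-50 μM) for 15 min in pH 8 buffer of 20 mM Tris-HCl, 10% glycerol, 0.01% SDS, 2% DMSO. Suc-LLVY-AMC at 20 μM followed. Fluorescence (ex 360/em 460 nm) was read 45 min at 37 °C versus untreated enzyme.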
One may read the inhibition as how much of the control response was suppressed. A high value points to strong suppression. `C[C@@H](O)[C@@H](NC(=O)c1ccc(OCc2ccccc2)cc1)C(=O)N[C@@H](C[C@]1(O)C(=O)Nc2ccccc21)C(=O)NCc1ccccc1` registered an inhibition above 85%.

The target of a further data set is T2, Proteasome Macropain subunit MB1 (Homo sapiens, UniProt P28074).
T2 sequence (P28074 whole entry): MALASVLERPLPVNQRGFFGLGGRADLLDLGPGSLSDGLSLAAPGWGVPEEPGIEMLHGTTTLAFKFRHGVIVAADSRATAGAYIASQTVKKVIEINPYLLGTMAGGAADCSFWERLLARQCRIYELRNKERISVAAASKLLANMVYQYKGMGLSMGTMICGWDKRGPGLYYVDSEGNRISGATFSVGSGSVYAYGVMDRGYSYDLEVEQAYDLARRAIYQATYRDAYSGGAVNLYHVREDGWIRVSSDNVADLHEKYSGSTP
Description: Inhibition of human 20S constitutive proteasome beta-5 using Suc-LLVY-AMC as substrate incubated for 15 mins measured for 45 mins by fluorescence assay.
Details: not given
The method, boiled down: as §2
A word on the pIC50: it is the IC50 on a negative log10 scale, so that one unit is a factor of ten. In the case of `C[C@@H](O)[C@@H](NC(=O)c1ccc(OCc2ccccc2)cc1)C(=O)N[C@@H](C[C@]1(O)C(=O)Nc2ccccc21)C(=O)NCc1ccccc1`, the pIC50 was 8.15.

In a further data set the test system is HCT-116. Kind of data set: Cytotoxicity against human HCT116 cells assessed as reduction in cell viability after 48 hrs by Hoechst 33342 staining based HCS assay. The following applies: Homo sapiens, HCT-116, 48 h; read-out: EC50. Format: functional. A digest of the protocol:
as §1
As for `C[C@@H](O)[C@@H](NC(=O)c1ccc(OCc2ccccc2)cc1)C(=O)N[C@@H](C[C@]1(O)C(=O)Nc2ccccc21)C(=O)NCc1ccccc1`, the pEC50 is 6.70.

The target of another data set is T3, Proteasome subunit beta type-10 (Homo sapiens) (UniProt P40306).
T3 sequence (whole entry): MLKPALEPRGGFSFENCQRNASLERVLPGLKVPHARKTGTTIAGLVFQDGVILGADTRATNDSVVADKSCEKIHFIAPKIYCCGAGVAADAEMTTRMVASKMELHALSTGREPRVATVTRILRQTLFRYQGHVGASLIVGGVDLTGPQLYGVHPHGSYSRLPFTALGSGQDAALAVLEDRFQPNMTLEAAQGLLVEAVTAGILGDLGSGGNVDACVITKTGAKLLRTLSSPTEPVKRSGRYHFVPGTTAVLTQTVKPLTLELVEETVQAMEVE
Kind of data set: Inhibition of human 20S immunoproteasome beta-2 at 50 uM using BocLRR-AMC as substrate incubated for 15 mins measured for 45 mins by fluorescence assay relative to control.
Details: not given
Molecule `C[C@@H](O)[C@@H](NC(=O)c1ccc(OCc2ccccc2)cc1)C(=O)N[C@@H](C[C@]1(O)C(=O)Nc2ccccc21)C(=O)NCc1ccccc1` came in with an inhibition above 85%.

In another data set the target is T4, Proteasome subunit beta type-10 (Homo sapiens, UniProt P40306).
T4 sequence (P40306 whole entry): T3 sequence (whole entry)
Description: Inhibition of human 20S immunoproteasome beta-2 using BocLRR-AMC as substrate incubated for 15 mins measured for 45 mins by fluorescence assay.
Details: not given
The molecule `C[C@@H](O)[C@@H](NC(=O)c1ccc(OCc2ccccc2)cc1)C(=O)N[C@@H](C[C@]1(O)C(=O)Nc2ccccc21)C(=O)NCc1ccccc1` gave a pIC50 of 5.18.

The target in the next data set is T5, Proteasome subunit beta type-8 (Homo sapiens, UniProt P28062).
T5 sequence (P28062 whole entry): T1 sequence (whole entry)
Kind of data set: Inhibition of human 20S immunoproteasome beta-5 using Suc-LLVY-AMC as substrate incubated for 15 mins measured for 45 mins by fluorescence assay.
Details: not given
The method, boiled down:
as §2
`C[C@@H](O)[C@@H](NC(=O)c1ccc(OCc2ccccc2)cc1)C(=O)N[C@@H](C[C@]1(O)C(=O)Nc2ccccc21)C(=O)NCc1ccccc1` showed a pIC50 of 7.99.

Another data set has as its system PC-3. Description: Cytotoxicity against human PC3 cells assessed as reduction in cell viability after 48 hrs by Hoechst 33342 staining based HCS assay. Format: functional. Particulars: Homo sapiens, PC-3, 48 h; read-out: EC50. A digest of the protocol:
as §1
Regarding `C[C@@H](O)[C@@H](NC(=O)c1ccc(OCc2ccccc2)cc1)C(=O)N[C@@H](C[C@]1(O)C(=O)Nc2ccccc21)C(=O)NCc1ccccc1`, the pEC50 was 6.40.

The target of a further data set is T6, Proteasome subunit beta type-9 (Homo sapiens, UniProt P28065).
T6 sequence (P28065 whole entry): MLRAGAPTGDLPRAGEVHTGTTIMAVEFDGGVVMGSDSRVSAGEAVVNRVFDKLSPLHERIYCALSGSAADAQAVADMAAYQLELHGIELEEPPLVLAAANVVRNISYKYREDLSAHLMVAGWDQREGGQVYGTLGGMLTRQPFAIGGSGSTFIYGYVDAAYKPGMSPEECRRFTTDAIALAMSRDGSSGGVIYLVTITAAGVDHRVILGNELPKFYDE
Description: Inhibition of human 20S immunoproteasome beta-1 using Ac-PAL-AMC as substrate incubated for 15 mins measured for 45 mins by fluorescence assay.
Details: not given
A digest of the protocol:
(§3)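 Human 20S immunoproteasome (0.3 nM) was given 15 min with compound (0.001-50 μM) in pH 8 buffer of 20 mM Tris-HCl, 10% glycerol, 0.01% SDS, 2% DMSO. Ac-PAL-AMC at 50 μM was the substrate. Fluorescence (ex 360/em 460 nm) was followed 45 min at 37 °C relative to control.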
On to `C[C@@H](O)[C@@H](NC(=O)c1ccc(OCc2ccccc2)cc1)C(=O)N[C@@H](C[C@]1(O)C(=O)Nc2ccccc21)C(=O)NCc1ccccc1`, for which the negative-log IC50 (pIC50) was 4.62.

For a further data set, the target named is T7, Proteasome Macropain subunit MB1 (Homo sapiens) (UniProt P28074).
T7 sequence (whole entry): T2 sequence (P28074 whole entry)
Kind of data set: Inhibition of human 20S constitutive proteasome beta-5 at 50 uM using Suc-LLVY-AMC as substrate incubated for 15 mins measured for 45 mins by fluorescence assay relative to control.
Details: not given
A digest of the protocol:
as §2
For `C[C@@H](O)[C@@H](NC(=O)c1ccc(OCc2ccccc2)cc1)C(=O)N[C@@H](C[C@]1(O)C(=O)Nc2ccccc21)C(=O)NCc1ccccc1`, the inhibition was above 85%.

The target of the next data set is T8, Proteasome subunit beta type-9 (Homo sapiens) (UniProt P28065).
T8 sequence (whole entry): T6 sequence (P28065 whole entry)
Description: Inhibition of human 20S immunoproteasome beta-1 at 50 uM using Ac-PAL-AMC as substrate incubated for 15 mins measured for 45 mins by fluorescence assay relative to control.
Details: not given
The method, boiled down: as §3
`C[C@@H](O)[C@@H](NC(=O)c1ccc(OCc2ccccc2)cc1)C(=O)N[C@@H](C[C@]1(O)C(=O)Nc2ccccc21)C(=O)NCc1ccccc1`: the inhibition is above 85%.

The next data set has as its system Huh-7. Kind of data set: Cytotoxicity against human HuH7 cells assessed as reduction in cell viability after 48 hrs by Hoechst 33342 staining based HCS assay. Particulars: huh-7. Format: functional. The method, boiled down:
as §1
For the molecule `C[C@@H](O)[C@@H](NC(=O)c1ccc(OCc2ccccc2)cc1)C(=O)N[C@@H](C[C@]1(O)C(=O)Nc2ccccc21)C(=O)NCc1ccccc1`, the EC50 result is reported as “Not Active”.

Another data set concerns the target Proteasome Macropain subunit (Homo sapiens) (UniProt P49721). Description: Inhibition of human 20S constitutive proteasome beta-2 at 50 uM using BocLRR-AMC as substrate incubated for 15 mins measured for 45 mins by fluorescence assay relative to control.
Details: not given
The method, boiled down:
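Purified human 20S proteasome (cCP or iCP), 0.3 nM, preincubated 15 min with compound (0.001-50 μM) in pH 8 buffer of 20 mM Tris-HCl, 10% glycerol, 0.005% Triton X-100, 2% DMSO. Then Boc-LRR-AMC at 50 μM was added. AMC fluorescence (ex 360/em 460 nm) was followed 45 min at 37 °C. Activity is relative to an untreated control.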
As to `C[C@@H](O)[C@@H](NC(=O)c1ccc(OCc2ccccc2)cc1)C(=O)N[C@@H](C[C@]1(O)C(=O)Nc2ccccc21)C(=O)NCc1ccccc1`, the inhibition is above 85%.

A further data set relates to Fibroblast. Kind of data set: Cytotoxicity against human fibroblasts assessed as reduction in cell viability at 25 uM after 48 hrs by Hoechst 33342 staining based HCS assay.
Details: not given
For `C[C@@H](O)[C@@H](NC(=O)c1ccc(OCc2ccccc2)cc1)C(=O)N[C@@H](C[C@]1(O)C(=O)Nc2ccccc21)C(=O)NCc1ccccc1`, the Activity result is “Non-Toxic”.

In a further data set the test system is MDA-MB-231. Kind of data set: Cytotoxicity against human MDA-MB-231 cells assessed as reduction in cell viability after 48 hrs by Hoechst 33342 staining based HCS assay. Format: functional. The following applies: Homo sapiens, MDA-MB-231, 48 h; read-out: EC50. A digest of the protocol: as §1
Regarding `C[C@@H](O)[C@@H](NC(=O)c1ccc(OCc2ccccc2)cc1)C(=O)N[C@@H](C[C@]1(O)C(=O)Nc2ccccc21)C(=O)NCc1ccccc1`, the negative logarithm of the EC50 (pEC50) was 6.15.

A further data set relates to Caco-2. Kind of data set: Cytotoxicity against human Caco2 cells assessed as reduction in cell viability after 48 hrs by Hoechst 33342 staining based HCS assay. Type of data set: functional. The following applies: Homo sapiens, Caco-2, 48 h; read-out: EC50. A digest of the protocol:
as §1
In the case of `C[C@@H](O)[C@@H](NC(=O)c1ccc(OCc2ccccc2)cc1)C(=O)N[C@@H](C[C@]1(O)C(=O)Nc2ccccc21)C(=O)NCc1ccccc1`, the pEC50 was 5.30.

The target of a further data set is T9, Proteasome component C5 (Homo sapiens) (UniProt P20618).
T9 sequence (whole entry): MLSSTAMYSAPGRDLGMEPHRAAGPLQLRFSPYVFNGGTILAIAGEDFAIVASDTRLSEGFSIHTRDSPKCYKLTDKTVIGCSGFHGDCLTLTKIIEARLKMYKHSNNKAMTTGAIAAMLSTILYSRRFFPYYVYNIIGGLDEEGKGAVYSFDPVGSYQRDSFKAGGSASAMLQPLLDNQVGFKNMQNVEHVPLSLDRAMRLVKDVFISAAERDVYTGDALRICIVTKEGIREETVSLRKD
Kind of data set: Inhibition of human 20S constitutive proteasome beta-1 at 50 uM using Z-LLE-betaNA as substrate incubated for 15 mins measured for 45 mins by fluorescence assay relative to control.
Details: not given
A digest of the protocol: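 Human 20S constitutive proteasome, 0.3 nM, was preincubated 15 min with compound (0.001-50 μM) in pH 8 Tris-HCl 20 mM, 10% glycerol, 0.01% SDS, 2% DMSO. Z-LLE-βNA at 50 μM was added. βNA fluorescence (ex 340/em 404 nm) was monitored 45 min at 37 °C against an untreated control.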
The molecule `C[C@@H](O)[C@@H](NC(=O)c1ccc(OCc2ccccc2)cc1)C(=O)N[C@@H](C[C@]1(O)C(=O)Nc2ccccc21)C(=O)NCc1ccccc1` came in with an inhibition above 85%.
